Laboratory results from ChEMBL document CHEMBL1153726, “Synthesis and anticancer activity of sclerophytin-inspired hydroisobenzofurans” (Bioorg Med Chem Lett, 2009).

How the values were obtained:
Type in all cases: functional
[1] = tested on: TK-10; experiment: Growth inhibition of human TK10 cells at 100 nM after 96 hrs by MTT assay; design: scale not given: the % may be the effect or the level left
[2] = tested on: NCI-H23; experiment: Growth inhibition of human NCI-H23 cells at 10 nM after 96 hrs by MTT assay; design: scale not given: the % may be the effect or the level left
[3] = tested on: HCC 2998; experiment: Growth inhibition of human HCC2998 cells at 1 nM after 96 hrs by MTT assay; design: scale not given: the % may be the effect or the level left
[4] = tested on: NCI-H522; experiment: Growth inhibition of human NCI-H522 cells at 100 nM after 96 hrs by MTT assay; design: scale not given: the % may be the effect or the level left
[5] = tested on: NCI-H460; experiment: Growth inhibition of human NCI-H460 cells at 10 nM after 96 hrs by MTT assay; design: scale not given: the % may be the effect or the level left
[6] = tested on: 786-0; experiment: Growth inhibition of human 786-0 cells at 10 uM after 96 hrs by MTT assay; design: scale not given: the % may be the effect or the level left
[7] = tested on: SK-OV-3; experiment: Growth inhibition of human SKOV3 cells at 1 nM after 96 hrs by MTT assay; design: scale not given: the % may be the effect or the level left
[8] = tested on: T47D; experiment: Growth inhibition of human T47D cells at 10 nM after 96 hrs by MTT assay; design: scale not given: the % may be the effect or the level left
[9] = tested on: HL-60(TB); experiment: Growth inhibition of human HL-60(TB) cells at 10 nM after 96 hrs by MTT assay; design: scale not given: the % may be the effect or the level left
[10] = Growth inhibition of human Hs 578T cells at 10 nM after 96 hrs by MTT assay; design: scale not given: the % may be the effect or the level left
[11] = tested on: CAKI-1; experiment: Growth inhibition of human Caki1 cells after 96 hrs by MTT assay; conditions: CAKI-1, 96 h
[12] = tested on: SNB-75; experiment: Growth inhibition of human SNB75 cells at 10 uM after 96 hrs by MTT assay; design: scale not given: the % may be the effect or the level left
[13] = tested on: HCT-116; experiment: Growth inhibition of human HCT116 cells at 10 uM after 96 hrs by MTT assay; design: scale not given: the % may be the effect or the level left
[14] = tested on: SK-MEL-2; experiment: Growth inhibition of human SK-MEL-2 cells after 96 hrs by MTT assay; conditions: SK-MEL-2, 96 h
How it was run: (§1)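 Tested in the NCI 60-cell-line panel in five-dose format; GI50 and LC50 values reported for each cell line.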

[15] = tested on: UACC-62; experiment: Growth inhibition of human UACC62 cells at 1 uM after 96 hrs by MTT assay; design: scale not given: the % may be the effect or the level left
[16] = tested on: MDA-MB-468; experiment: Growth inhibition of human MDA-MB-468 cells after 96 hrs by MTT assay; conditions: MDA-MB-468, 96 h
How it was run: (§2)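 Run in the NCI 60 human tumour cell line panel as a five-dose assay. GI50 and LC50 were reported for each cell line.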

[17] = tested on: SK-MEL-28; experiment: Growth inhibition of human SK-MEL-28 cells at 10 uM after 96 hrs by MTT assay; design: scale not given: the % may be the effect or the level left
[18] = tested on: A498; experiment: Growth inhibition of human A498 cells at 1 uM after 96 hrs by MTT assay; design: scale not given: the % may be the effect or the level left
[19] = tested on: HCC 2998; experiment: Growth inhibition of human HCC2998 cells after 96 hrs by MTT assay; conditions: HCC 2998, 96 h; how it was run: as §2
[20] = tested on: PC-3; experiment: Growth inhibition of human PC3 cells at 1 nM after 96 hrs by MTT assay; design: scale not given: the % may be the effect or the level left
[21] = tested on: NCI-H522; experiment: Growth inhibition of human NCI-H522 cells at 1 nM after 96 hrs by MTT assay; design: scale not given: the % may be the effect or the level left
[22] = tested on: SK-MEL-28; experiment: Growth inhibition of human SK-MEL-28 cells at 10 nM after 96 hrs by MTT assay; design: scale not given: the % may be the effect or the level left
[23] = tested on: NCI/ADR-RES; experiment: Growth inhibition of human NCI/ADR-RES cells at 10 nM after 96 hrs by MTT assay; design: scale not given: the % may be the effect or the level left
[24] = tested on: COLO 205; experiment: Growth inhibition of human COLO205 cells at 100 nM after 96 hrs by MTT assay; design: scale not given: the % may be the effect or the level left
[25] = tested on: UO-31; experiment: Growth inhibition of human UO31 cells at 1 nM after 96 hrs by MTT assay; design: scale not given: the % may be the effect or the level left
[26] = tested on: SK-MEL-28; experiment: Growth inhibition of human SK-MEL-28 cells after 96 hrs by MTT assay; conditions: SK-MEL-28, 96 h; how it was run: as §1
[27] = tested on: M14; experiment: Growth inhibition of human M14 cells at 10 uM after 96 hrs by MTT assay; design: scale not given: the % may be the effect or the level left
[28] = tested on: SF-268; experiment: Growth inhibition of human SF268 cells at 10 nM after 96 hrs by MTT assay; design: scale not given: the % may be the effect or the level left
[29] = tested on: OVCAR-3; experiment: Growth inhibition of human OVCAR-3 cells at 1 nM after 96 hrs by MTT assay; design: scale not given: the % may be the effect or the level left
[30] = tested on: NCI-H23; experiment: Growth inhibition of human NCI-H23 cells after 96 hrs by MTT assay; conditions: NCI-H23, 96 h; how it was run: as §2
[31] = tested on: NCI-H23; experiment: Growth inhibition of human NCI-H23 cells at 1 nM after 96 hrs by MTT assay; design: scale not given: the % may be the effect or the level left
[32] = tested on: RXF 393; experiment: Growth inhibition of human RXF393 cells after 96 hrs by MTT assay; conditions: RXF 393, 96 h; how it was run: as §1
[33] = tested on: T47D; experiment: Growth inhibition of human T47D cells at 10 uM after 96 hrs by MTT assay; design: scale not given: the % may be the effect or the level left
[34] = tested on: COLO 205; experiment: Growth inhibition of human COLO205 cells after 96 hrs by MTT assay; conditions: COLO 205, 96 h
[35] = tested on: 786-0; experiment: Growth inhibition of human 786-0 cells at 100 nM after 96 hrs by MTT assay; design: scale not given: the % may be the effect or the level left
[36] = tested on: UACC-257; experiment: Growth inhibition of human UACC257 cells at 10 nM after 96 hrs by MTT assay; design: scale not given: the % may be the effect or the level left
[37] = tested on: U-251; experiment: Growth inhibition of human U251 cells at 10 uM after 96 hrs by MTT assay; design: scale not given: the % may be the effect or the level left
[38] = Growth inhibition of human RPMI8266 cells at 10 nM after 96 hrs by MTT assay; design: scale not given: the % may be the effect or the level left
[39] = read-out: LC50 (the source's name)
[40] = read-out: Log10GI50 (converted)
[41] = read-out: Log10LC50 (converted)

## C=C(C)[C@H]1CC=C(C)C2=CO[C@@H](c3ccccc3F)[C@@H]21
[1]
  Activity: 92%
[2]
  Activity: 92%
[3]
  Activity: 86%
[4]
  Activity: 71%
[5]
  Activity: 97%
[6]
  Activity: 93.62%
[7]
  Activity: 98%
[8]
  Activity: 89%
[9]
  Activity: 104%
[10]
  Activity: 83%
[11]; read-out: GI50
  GI50: 5.5 µM
[11]; [39]
  CC50: > 100 µM
[11]; [40]
  GI50: 5.5 µM
[11]; [41]
  CC50: > 100 µM
[11]; read-out: Log10TGI (converted)
  TGI: 39.8 µM
[11]; read-out: TGI
  TGI: 39.8 µM
[12]
  Activity: 80.72%
[13]
  Activity: 71.81%
[14]; read-out: GI50
  GI50: 3.74 µM
[14]; [39]
  CC50: 55.2 µM
[14]; [40]
  GI50: 3.72 µM
[14]; [41]
  CC50: 55 µM
[14]; read-out: Log10TGI (converted)
  TGI: 19.1 µM
[14]; read-out: TGI
  TGI: 19.2 µM
[15]
  Activity: 29%
[16]; read-out: GI50
  GI50: 1.43 µM
[16]; [39]
  CC50: 66.1 µM
[16]; [40]
  GI50: 1.45 µM
[16]; [41]
  CC50: 66.1 µM
[16]; read-out: Log10TGI (converted)
  TGI: 14.1 µM
[16]; read-out: TGI
  TGI: 14.1 µM
[17]
  Activity: 110.2%
[18]
  Activity: -16%
[19]; read-out: GI50
  GI50: 6.4 µM
[19]; [39]
  CC50: 45.3 µM
[19]; [40]
  GI50: 6.46 µM
[19]; [41]
  CC50: 45.7 µM
[19]; read-out: Log10TGI (converted)
  TGI: 19.5 µM
[19]; read-out: TGI
  TGI: 19.3 µM
[20]
  Activity: 95%
[21]
  Activity: 82%
[22]
  Activity: 93%
[23]
  Activity: 97%
[24]
  Activity: 92%
[25]
  Activity: 89%
[26]; read-out: GI50
  GI50: 10.5 µM
[26]; [39]
  CC50: 47.1 µM
[26]; [40]
  GI50: 10.5 µM
[26]; [41]
  CC50: 46.8 µM
[26]; read-out: Log10TGI (converted)
  TGI: 22.4 µM
[26]; read-out: TGI
  TGI: 22.2 µM
[27]
  Activity: 102.54%
[28]
  Activity: 94%
[29]
  Activity: 88%
[30]; read-out: GI50
  GI50: 4.88 µM
[30]; [39]
  CC50: 51.4 µM
[30]; [40]
  GI50: 4.9 µM
[30]; [41]
  CC50: 51.3 µM
[30]; read-out: Log10TGI (converted)
  TGI: 19.5 µM
[30]; read-out: TGI
  TGI: 19.4 µM
[31]
  Activity: 98%
[32]; read-out: GI50
  GI50: 7 µM
[32]; [39]
  CC50: 64.7 µM
[32]; [40]
  GI50: 6.92 µM
[32]; [41]
  CC50: 64.6 µM
[32]; read-out: Log10TGI (converted)
  TGI: 24 µM
[32]; read-out: TGI
  TGI: 23.9 µM
[33]
  Activity: 56.11%
[34]; read-out: GI50
  GI50: 9.77 µM
[34]; [39]
  CC50: 46.3 µM
[34]; [40]
  GI50: 9.77 µM
[34]; [41]
  CC50: 46.8 µM
[34]; read-out: Log10TGI (converted)
  TGI: 21.4 µM
[34]; read-out: TGI
  TGI: 21.5 µM
[35]
  Activity: 89%
[36]
  Activity: 90%
[37]
  Activity: 97.35%
[38]
  Activity: 56%
